In ChEMBL document CHEMBL4433264, “Novel hydrophilic galactose-conjugated chlorin e6 derivatives for photodynamic therapy and fluorescence imaging” (Bioorg Med Chem Lett, 2019):

Columns and labels:
HeLa = assay: Phototoxicity in human HeLa cells assessed as reduction in cell viability in presence of irradiation with LED light at 12 J/cm2; type: functional, cell-based; conditions: light or radiation study
Procedure, shortened: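 HeLa cells were cultured in DMEM/F12 with 10% FBS, antibiotic-free, at 37 °C and 5% CO2. Compound-treated cells were irradiated with a 660 nm LED at 12 J/cm2. Viable cells were quantified by FMCA using 10 independent microcultures per concentration. Grubbs criterion removed artifacts before IC50 was calculated from concentration versus survival index (±SE).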

[1] = Dark toxicity in human HeLa cells assessed as reduction in cell viability; type: cell-based
Procedure, shortened: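 HeLa cells were grown in DMEM/F12 with 10% FBS, without antibiotics, at 37 °C and 5% CO2, and exposed to compound without irradiation. Live cells were counted by fluorometric microculture cytotoxicity assay (FMCA), with 10 independent microcultures per concentration. Outliers were screened by Grubbs criterion, and IC50 was derived from concentration versus survival index (±SE).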

[2] = Drug penetration in human HeLa cells at 10 uM measured after 40 mins by fluorescence microscopy; type: ADME, cell-based
Procedure, shortened: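 HeLa cells were incubated for 40 min with compound at 10 μM, alongside untreated cells. Uptake was judged by intracellular red fluorescence under fluorescence microscopy, paired with light micrographs of the same fields.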

[3] = Aqueous solubility of the compound by UV spectroscopy; type: physicochemical; conditions: buffer
[4] = Potency index, ratio of IC50 for dark toxicity in human HeLa cells to IC50 for phototoxicity in human HeLa cells in presence of irradiation with LED light at 12 J/cm2; type: cell-based; conditions: read-out: Ratio IC50
Procedure, shortened: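 The index is dark IC50 divided by photoinduced IC50 in HeLa cells. Both IC50 values come from FMCA viability readings (10 microcultures per concentration, Grubbs outlier check, fit of concentration versus survival index). The phototoxicity arm used 660 nm LED irradiation at 12 J/cm2.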

Drug uptake [2]	solubility [3]	SMILES	IC50 (HeLa) [µM]	IC50 [1] [µM]	selectivity ratio [4]
Active	Soluble	C=Cc1c(C)c2cc3nc(c(CC(=O)OC)c4[nH]c(cc5nc(cc1[nH]2)C(C)=C5CC)c(C)c4C(=O)NCCN(C[C@H]1OC(O)[C@H](O)[C@@H](O)[C@H]1O)C[C@H]1OC(O)[C@H](O)[C@@H](O)[C@H]1O)[C@@H](CCC(=O)OC)[C@@H]3C (some centres undefined)	1.11	6.1	–
Active	Soluble	C=Cc1c(C)c2cc3nc(c(CC(=O)OC)c4[nH]c(cc5nc(cc1[nH]2)C(C)=C5CC)c(C)c4C(=O)NCCN(C[C@H]1OC(O)[C@H](O)[C@@H](O)[C@H]1O)C[C@H]1OC(O)[C@H](O)[C@@H](O)[C@H]1O)[C@@H](CCC(=O)NCCN(C[C@H]1OC(O)[C@H](O)[C@@H](O)[C@H]1O)C[C@H]1OC(O)[C@H](O)[C@@H](O)[C@H]1O)[C@@H]3C (some centres undefined)	1.57	59.6	38
Active	Soluble	C=Cc1c(C)c2cc3nc(c(CC(=O)OC)c4[nH]c(cc5nc(cc1[nH]2)C(C)=C5CC)c(C)c4C(=O)NCCN(C[C@H]1OC(O)[C@H](O)[C@@H](O)[C@H]1O)C[C@H]1OC(O)[C@H](O)[C@@H](O)[C@H]1O)[C@@H](CCC(=O)O)[C@@H]3C (some centres undefined)	1.24	39	31
